In ChEMBL document CHEMBL4765310, “Discovery of 4-(3,5-dimethoxy-4-(((4-methoxyphenethyl)amino)methyl)phenoxy)-N-phenylaniline as a novel c-myc inhibitor against colorectal cancer in vitro and in vivo” (Eur J Med Chem, 2020):
Activity calls are given as the source filed them. No cut-off for these calls is given here.

Experiments:
[1] = tested on: SW-620; test: Antiproliferative activity against human SW-620 cells assessed as inhibition of cell viability measured after 72 hrs by MTT assay; type: functional, cell-based; settings: SW-620, 72 h
Method in brief: (§1)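 Cells kept at 37 °C, 5% CO₂ in RPMI 1640, L-15 or DMEM with 10% FBS and 1% penicillin-streptomycin. Plated at 2-4 × 10³ cells/well and dosed 24 h after plating. After 72 h exposure, MTT added for 2-4 h at 37 °C. Formazan dissolved in DMSO, absorbance read at 570 nm. IC50 is the mean of at least three independent experiments.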

[2] = tested on: DLD-1; test: Antiproliferative activity against human DLD-1 cells assessed as inhibition of cell viability measured after 72 hrs by MTT assay; type: functional, cell-based; settings: DLD-1, 72 h; method in brief: as §1
[3] = tested on: HCT-116; test: Antiproliferative activity against human HCT-116 cells assessed as inhibition of cell viability measured after 72 hrs by MTT assay; type: functional, cell-based; settings: HCT-116, 72 h; method in brief: as §1
[4] = tested on: HT-29; test: Antitumour activity against human HT-29 cells xenografted in Balb/c mouse assessed as inhibition of tumour growth at 30 mg/kg, po administered via gavage for 30 days and measured every 2 days by vernier caliper analysis; type: functional, organism-based; settings: time 30.0 day
Method in brief: (§2)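 Female BALB/c nude mice, 6–7 weeks old, injected subcutaneously with 8×10^6 HT29 cells. At about 100 mm³ average tumour volume, mice were randomised into groups (n=5). Dosing was daily oral gavage for 30 days in 10% DMSO/1% Tween-80/saline, with a vehicle group. Tumour size (calipers; 0.5 × shortest diameter² × longest diameter) and body weight were recorded every two days.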

[5] = Toxicity in Balb/c mouse xenografted with human HT-29 cells assessed as reduction in body weight at 30 mg/kg, po administered via gavage measured after 10 days; type: organism-based; settings: in vivo, 240 h, time 10 day; method in brief: as §2
[6] = tested on: L02; test: Cytotoxicity against human L02 cells assessed as inhibition of cell viability at 0.625 to 40 uM measured after 72 hrs by MTT assay; type: cell-based; settings: l02, 72 h, dose 0.625-40 µM
Method in brief: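 Cells were grown at 37 °C, 5% CO2, in medium with 10% FBS, and seeded at 2–4×10^3 cells/well. Compound was added 24 h after plating and left for 72 h. MTT (5 mg/mL stock) was then added for 2–4 h at 37 °C, formazan was dissolved in DMSO, and absorbance read at 570 nm. Values are means of at least three independent experiments.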

[7] = tested on: HT-29; test: Antiproliferative activity against human HT-29 cells assessed as inhibition of cell viability measured after 72 hrs by MTT assay; type: functional, cell-based; settings: HT-29, 72 h; method in brief: as §1
[8] = tested on: HCT-15; test: Antiproliferative activity against human HCT-15 cells assessed as inhibition of cell viability measured after 72 hrs by MTT assay; type: functional, cell-based; settings: HCT-15, 72 h; method in brief: as §1

`O=c1[nH]cc(F)c(=O)[nH]1` [FLUOROURACIL] showed an IC50 [1] of 15.3 µM, an IC50 [2] of 11.4 µM and an IC50 [3] of 12.3 µM. For the same molecule, the Activity [4] was “Active”, the Activity [5] was “Toxic” and the Activity [6] was “Toxic”. For the same molecule, the IC50 [7] was 13.4 µM and the IC50 [8] was 10.9 µM.
